# Only some compounds are listed: those with a hit (about 4.9% of all), similar ones and a draw of the others.
# Lipid droplet = inhibitors of hepatocyte lipid droplet formation, primary screen, imaging, high-throughput imaging, BODIPY stain; AML12 mouse hepatocytes, oleate lipid droplets; 240,000 tested, 0.4% active; inhibition, % at 6.5 µM;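 active = lipid droplet intensity inhibited by at least 50%, with more than 500 cells counted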
#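 Test system: AML12 hepatocytes (mouse); reagent: oleate loading, 100 µM; dosing: one dose, 6.5 µM compound; incubation: overnight exposure; signal: fluorescence imaging, 20x objective, two fields per well; read-out basis: % inhibition of corrected integrated BODIPY droplet signal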
# CHT allo act = CHT positive allosteric modulators, primary screen, cell-based, membrane potential dye, choline EC20; High affinity choline transporter 1 (Homo sapiens), Q9GZV3; CHT-expressing cells; stronger effect = higher value; LV-AA mutant CHT in HEK293 cells; B-score at 10 µM; 310,000 tested, 0.49% active; AID 488977, 2010;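 active = initial fluorescence not abnormally high and integrated response B-score, plate-corrected, over 3 SD above library mean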
# Target sequence (Q9GZV3 whole entry, looked up): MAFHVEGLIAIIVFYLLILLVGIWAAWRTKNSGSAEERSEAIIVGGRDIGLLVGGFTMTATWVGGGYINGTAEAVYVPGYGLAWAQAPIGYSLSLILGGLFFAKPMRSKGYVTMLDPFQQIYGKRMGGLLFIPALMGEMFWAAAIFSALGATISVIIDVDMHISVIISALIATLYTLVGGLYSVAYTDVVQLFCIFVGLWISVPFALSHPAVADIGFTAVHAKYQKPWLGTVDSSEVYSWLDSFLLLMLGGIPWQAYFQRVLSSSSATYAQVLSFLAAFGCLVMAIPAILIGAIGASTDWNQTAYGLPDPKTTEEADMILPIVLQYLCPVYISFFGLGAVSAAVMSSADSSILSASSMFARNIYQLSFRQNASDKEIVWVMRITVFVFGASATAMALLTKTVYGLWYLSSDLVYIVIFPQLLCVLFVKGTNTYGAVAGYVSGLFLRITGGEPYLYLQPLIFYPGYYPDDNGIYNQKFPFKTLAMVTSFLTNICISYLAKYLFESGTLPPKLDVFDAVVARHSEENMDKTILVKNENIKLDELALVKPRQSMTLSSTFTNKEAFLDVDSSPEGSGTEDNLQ
# HSF1 inhib = HSF1 inhibitors in luciferase reporter cells, primary screen, cell-based, NIH3T3, luminescence | 300,000 tested, 0.77% active | activity change, negative = inhibition, % at 7.5 µM (by protocol) | NIH3T3-HGL HSE-luciferase, MG132-induced, luminescence 8 h; stronger effect = lower value;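 active = more than half of replicate wells show activity change below -50%, luminescence cut by over half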;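 note: luciferase reports HSF-1 transcriptional activity via heat shock element; 0% = median of DMSO wells and -100% = zero luminescence signal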
# PHOSPHO1 block = PubChem AID 1565 | 290,000 tested, 1.1% active | Phosphoethanolamine/phosphocholine phosphatase (Homo sapiens), Q8TCT1 | inhibition, % at 13.3 µM | recombinant PHOSPHO1, absorbance phosphatase assay; in the data active = inhibition above about 60%
# CHT inh = inhibitors of human choline transporter CHT; CHT-expressing cells, membrane potential dye, choline response; stronger effect = lower value; B-score at 10 µM; 310,000 tested, 0.86% active; High affinity choline transporter 1 (Homo sapiens), Q9GZV3;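 active = B-score over 3 SD under the library average, and starting fluorescence ratio not unusually high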;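 note: choline stimulus applied at its EC90 after an EC20 pre-addition; B-score computed on integrated fluorescence ratio after choline addition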
# HSF1 activator = HSF-1 activators, primary screen, NIH3T3-HGL cells, MG132 stress, luminescence, single point | NIH3T3-HGL HSF-1 luciferase reporter, 8 h; 100% = twice DMSO control signal | activation, % at 9 µM | 300,000 tested, 1.7% active;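 active = mean replicate activation of at least 50% with a set share of replicates each reaching 50%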;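 note: 0% = median of the neutral control wells and 100% = twice that signal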
# Lipid drop inh = hepatocyte lipid droplet accumulation inhibitors, confirmation, imaging, AML12 mouse hepatocytes, single concentration, high-content | 870 tested, 65% active | inhibition, % at 5.2 µM | shares compounds with Lipid droplet | BODIPY lipid droplet imaging; droplets induced with 100 µM oleic acid;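 active = inhibition of lipid droplet metric at least 50%, with more than 300 cells in each of four replicates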;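 note: plate controls were DMSO with oleic acid for no effect and 5 µM Triacsin-C for full effect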
# AML12 cytotox = AML12 hepatocyte cytotoxicity, counter-screen for hepatic lipid droplet formation project, imaging, DAPI nuclear morphology imaging; shares compounds with Lipid droplet; AML12 mouse hepatocytes; stronger effect = higher value; cells fed 100 µM oleate overnight; z-score at 5 µM; 870 tested, 3% active; in the data active = z-score above about 6.3;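 note: compound exposure lasted overnight at 37 °C before fixation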
# AML12 tox ATP = AML12 hepatocyte cytotoxicity, confirmation, cytotoxicity control for hepatic lipid droplet formation project, cell-based, single concentration; shares compounds with Lipid droplet; AML12 mouse hepatocyte viability, ATP luminescence; cells loaded with 100 µM oleic acid; cytotoxicity, % at 50 µM; 530 tested, under 10 active; AID 463219, 2010;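 active = cytotoxicity above 50% in each of four replicates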;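 note: compound exposure lasted overnight at 37 °C before the ATP read; 0% = DMSO-treated cells and 100% = wells with no cells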
# * marks the source's active call; other numbers are inactive results; i = inactive; · = no result shown.
SMILES,Lipid droplet,CHT allo act,HSF1 inhib,PHOSPHO1 block,CHT inh,HSF1 activator,Lipid drop inh,AML12 cytotox,others
CCCCC1=CC2=CC(=O)C(C)(OC(=O)CC)C(=O)C2=CN1CCN1CCOCC1 (stereo not given),·,i,-3,18,i,1,·,·,
CN(C1=C(N2CCCCC2)C(=O)c2ccccc2C1=O)c1ccccc1,79*,i,7,12,-5.8*,15,114*,0.76,AML12 tox ATP=11
CC(C)(C)c1cc(NC(=O)Nc2ccc(Cl)cc2Cl)no1,50*,i,6,32,i,6,32,-0.81,
COC(CNC(=O)CCCn1nnnc1CN1CCOCC1)c1cccs1 (stereo not given),-1,·,-4,22,·,1,·,·,
C=CCSc1nc(N)c2c3c(sc2n1)CN(C)CC3,-1,i,2,19,i,-2,·,·,
CC(CCc1ccccc1)NCc1cccc2ccccc12 (stereo not given),·,i,2,19,i,13,·,·,
Cc1ccccc1OCc1n[nH]c(=S)n1Cc1ccccc1,-2,i,5,-19,i,23,·,·,
Cc1ccc(N=Nc2ccc3ccccc3c2O)cc1,82*,i,-73*,3,i,-78,53,0.11,
O=C(CCNC(=O)Cn1ccc2ccccc2c1=O)NCC1CCCC1c1ccccc1 (stereo not given),26,i,-4,40,i,11,·,·,
Cc1cc(C)nc(NCCO)n1,81*,i,-8,41,i,4,30,-0.23,
O=[N+]([O-])c1ccc(-[n+]2nc(-c3ccccc3)nn2-c2ccccc2)cc1,87*,i,-6,-12,i,-5,115*,-0.74,AML12 tox ATP=12
Cc1ccc(NC(=O)N2Cc3ccccc3CC2C(=O)NC(C)(C)C)cc1 (stereo not given),·,i,11,11,i,3,·,·,
CCCCCc1cc(=O)oc2c(C(CCN3CCCC(C)C3)c3ccc(N(C)C)cc3)c(OC)cc(OC)c12 (stereo not given),62*,i,-6,31,i,-22,11,0.22,
COc1ccc(-c2nnc(SCc3ccc(C(=O)O)cc3)o2)cc1OC,35,i,-8,18,i,9,·,·,
O=C(Cc1cccc2ccccc12)Nc1ccc(-c2cc3ccccc3oc2=O)cc1,72*,i,-9,-14,i,-11,100*,0.57,AML12 tox ATP=13
CCc1ccc(NC(=O)C(C)OC(=O)c2ccc(N3CCCC3)c([N+](=O)[O-])c2)cc1 (stereo not given),92*,i,2,-4,i,12,107*,-0.22,
O=C1C(NS(=O)(=O)c2ccccc2)=C(N2CCN(c3ccc(F)cc3)CC2)C(=O)c2ccccc21,79*,i,9,-110,i,21,81*,-1.4,AML12 tox ATP=17
O=C(NC(Cc1ccccc1)C(=O)O)/C(=C/c1ccco1)NC(=O)c1cccc([N+](=O)[O-])c1 (stereo not given),-7,i,-3,-25,i,-10,·,·,
CCOC(=O)c1sc(NC(=O)CCN2C(=O)c3ccccc3C2=O)c(C(=O)OCC)c1C,-2,i,1,-24,i,-3,·,·,
CC1(OC(=O)CCc2ccccc2)C(=O)C=C2C=C(c3ccc(C#N)cc3)N(CCc3c[nH]c4ccccc34)C=C2C1=O (stereo not given),60*,i,-1,26,i,0,44,0.54,
Cc1ccccc1C(=O)NC1CCN(Cc2nnnn2C2CCCC2)CC1,63*,i,-9,4,i,2,31,-0.19,
CCOc1ccccc1NC(=O)CC1Nc2cc(C)c(C)cc2NC1=O (stereo not given),59*,i,5,-17,i,1,67*,1.3,
O=C(OCc1ccccc1Cl)c1cccnc1Cl,-1,i,4,-1,i,1,·,·,
O=[N+]([O-])c1cc(Cl)ccc1N1CCN(c2cccc(C(F)(F)F)c2)CC1,64*,i,15,-4,i,-3,94*,0.54,AML12 tox ATP=0
CCn1c(SCC(=O)Nc2ccccc2)nc2ccccc2c1=O,15,i,6,24,i,3,·,·,
SMILES,Lipid droplet,CHT allo act,HSF1 inhib,PHOSPHO1 block,CHT inh,HSF1 activator,Lipid drop inh,AML12 cytotox,others
Cc1cccc(NC(=O)Nc2cccc(F)c2)n1,·,i,13,14,i,19,·,·,
COc1ccc(N=C2C(=Nc3ccc(OC)cc3)N(c3ccc(N(C)C)cc3)C(=S)N2c2ccc(OC)cc2)cc1,65*,i,29,16,i,63*,15,1.8,
COc1ccc2nc(N3CCN(C(=O)C4COc5ccccc5O4)CC3)sc2c1 (stereo not given),·,i,20,·,i,28,·,·,
Cn1c(SCC(=O)NC2CCCCC2)nnc1-c1ccccn1,3,i,7,9,i,39,·,·,
Cc1cc(C)cc(C(=O)NC(CC(N)=O)c2ccc(N3CCN(c4ccccn4)CC3)c([N+](=O)[O-])c2)c1 (stereo not given),1,i,4,25,i,19,·,·,
CS(=O)(=O)N(CC(=O)Nc1ccccc1Br)Cc1ccccc1,56*,i,1,14,i,6,67*,-0.76,AML12 tox ATP=9
CCOc1ccc(CCNC(=O)c2cc3sccc3n2CC)cc1OCC,92*,i,-1,-22,i,12,108*,-0.053,AML12 tox ATP=8
CCOc1ccc(CCNC(=O)CCS(=O)(=O)c2ccc(Br)cc2)cc1OCC,54*,i,-3,24,i,-9,92*,0.049,AML12 tox ATP=12
COc1ccc(C(=O)C[n+]2ccccc2C)cc1,1,i,3,-12,i,14,·,·,
O=c1c(=NNc2ccccc2Cl)c(=O)c2ccccc12,·,·,·,34,·,·,·,·,
CCOc1ccc(CCNC(=O)Cn2nc(C)c3c(C)n(-c4ccccc4)nc3c2=O)cc1OCC,91*,i,-9,34,i,-4,93*,-0.62,AML12 tox ATP=8
COc1cc(/C=C2\C(=O)ON=C2c2ccccc2)cc(Cl)c1O,3,i,-2,18,i,3,·,·,
c1ccc2c(c1)Cn1nnnc1-2,·,i,-30,12,i,-44,·,·,

# Compound activity from PubChem BioAssay.
